Screens as filed in PubChem.
HSV augment: enhancers of HSV replication in host cells, fold increase, host cell viability; maximum fold increase; HSV replication augmentation in cells; 0.005% of 220,000 active; in the data active means maximum fold increase above about 1.5; inconclusive means no clear call, values can overlap the other calls; tested in PC3 cells
Furin inh: human furin inhibitors, primary screen, biochemical, fluorescence intensity; P09958; 0.061% of 220,000 active; purified furin, fluorogenic substrate cleavage; inhibition, % at 20 µM or 30 µM; AID 463115, 2010; in the data active means inhibition above about 25%
Target sequence (P09958 108-714 limits assumed): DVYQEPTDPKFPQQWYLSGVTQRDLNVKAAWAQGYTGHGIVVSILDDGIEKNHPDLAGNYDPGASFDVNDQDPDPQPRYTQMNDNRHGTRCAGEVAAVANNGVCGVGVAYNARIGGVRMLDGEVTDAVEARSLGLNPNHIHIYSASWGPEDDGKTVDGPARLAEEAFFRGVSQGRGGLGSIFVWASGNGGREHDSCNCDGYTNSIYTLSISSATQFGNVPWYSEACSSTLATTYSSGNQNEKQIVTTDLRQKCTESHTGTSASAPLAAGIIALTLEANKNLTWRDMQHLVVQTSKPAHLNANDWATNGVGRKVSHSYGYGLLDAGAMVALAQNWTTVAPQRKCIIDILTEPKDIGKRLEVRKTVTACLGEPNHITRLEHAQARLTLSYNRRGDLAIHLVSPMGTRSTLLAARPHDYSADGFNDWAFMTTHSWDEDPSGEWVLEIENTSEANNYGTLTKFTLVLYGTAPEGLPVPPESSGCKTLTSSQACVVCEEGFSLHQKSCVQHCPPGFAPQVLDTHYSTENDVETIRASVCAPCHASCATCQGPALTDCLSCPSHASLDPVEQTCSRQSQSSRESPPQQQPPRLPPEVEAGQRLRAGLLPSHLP
Insulin prom inh: inhibitors of insulin promoter-driven GFP, primary screen, imaging, TRM-6 cells (human fetal islet line), eGFP reporter, cell count. AID 1273, 2008. reporter expression induced with tamoxifen. 0.9% of 130,000 active. inhibition, % at 2 µM;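 active means inhibition above the mean plus 3 SD, with well images judged a real hit on visual review, cut at about 60% in these data, passing the limit was not always enough; inconclusive means inhibition over the cutoff but images rejected on review; inactive means inhibition not above the cutoff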
Ins promoter up: insulin promoter activators in MIN6 cells, imaging, high-content screening, mouse beta cells; MIN6 insulin promoter-GFP reporter; stronger effect = higher value; z-score at 5 µM; 0.3% of 190,000 active; AID 1625, 2009;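 active means z-score above 3 at 5 µM with at least 500 cells counted in the well; inconclusive means wells under 500 cells, flagged as cytotoxic or low count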
Autophagy mod: autophagy modulators in MEF cells, primary screen, imaging, high-content, MEF GFP-LC3 | MEF GFP-LC3 puncta imaging; test concentration mostly 10 µM | calls only at 10 µM (by protocol) | 0.98% of 190,000 active | AID 463193, 2010;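 active means percentage of spot-positive cells more than 3 SD above its plate mean, without a fluorescence outlier flag or 80% toxicity; inconclusive means no clear call, values can overlap the other calls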;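 further: spot-positive cell cutoff set from DMSO-treated cells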
Dynein transport: inhibitors of GR-EGFP nuclear translocation, primary screen, dynein cargo transport inhibitor project, imaging, high-content, 3617.4 mouse cells; z-score, hits read low; AID 1381, 2008; test concentration mostly 20 µM; stimulated with dexamethasone, 1 µM; stronger effect = lower value; 0.47% of 220,000 active;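 active means plate z-score of nuclear minus cytoplasmic receptor signal below a set negative limit, without overly bright fluorescence or cell loss, cut at about -3.5 in these data, passing the limit was not always enough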;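 further: z-score of nuclear minus cytoplasmic ring GR-EGFP intensity difference per well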
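Medium: Induction medium lacking tetracycline, stripped serum | Probe or stimulus: 1.0 µM final dexamethasone stimulus | Schedule: 48 h induction, then 1 h compound, then 30 min agonist, 37 °C | Signal: Automated 10x imaging of fixed Hoechst-stained cells | Evaluation: Per-cell GR-EGFP intensity, nucleus versus surrounding cytoplasmic ring, well-averaged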
* hit, by the source's call; i = inactive; ? = inconclusive; · = no result shown; + = active, no number. An excerpt weighted towards active compounds, which were near 2% of everything screened.

SMILES | HSV augment | Furin inh | Insulin prom inh | Ins promoter up | Autophagy mod | Dynein transport
NC(=O)c1ccsc1NC(=O)COC(=O)Cc1ccsc1 | i | -25 | 13 | 0.07 | i | -0.26
O=C(OCCN1C(=O)c2cccc3c(N4CCOCC4)ccc(c23)C1=O)c1cc(Cl)cc(Cl)c1 | ? | 5 | -204 | 0.02 | + | -1.9
Cc1nc2ccccn2c1C(=O)NN=C1C2CC3CC(C2)CC1C3 | i | -18 | -22 | -0.08 | i | -0.83
FC(F)(F)c1ccccc1NC(=S)N1CCc2ccccc2C1 | i | -19 | · | -2.2 | + | -0.92
COc1ccc2c(C)cc3nncn3c2c1 | i | -12 | 53 | 0.37 | i | 0.46
CCOC(=O)c1sc(NC(=O)c2c(C)noc2C)c(C(=O)OCC)c1C | · | -24 | 32 | · | + | -0.029
CC1=Nc2ccccc2/C1=C/c1sc(=S)n(-c2cccc(C(=O)O)c2)c1O | ? | -23 | · | 3.2* | i | 0.41
O=C(Cc1ccccc1)Oc1coc(CSc2ncccn2)cc1=O | i | -18 | 28 | 0.01 | i | -0.44
CCOc1ccc(/C=N/Nc2ccc(C(F)(F)F)cc2[N+](=O)[O-])cc1O | i | -1 | 71* | -0.74 | i | 3.2
O=C(COc1cccc(NC(=O)c2cccc([N+](=O)[O-])c2)c1)c1ccc(Br)cc1 | i | -4 | 33 | 2 | i | 1
O=C(O)c1nn(CCSc2ccccc2F)c(=O)c2ccccc12 | i | -11 | · | 0.78 | · | 0.14
Cc1cc(C)n(-c2ccc(F)cc2CN2CCN(C3CCCC3)C(CCO)C2)n1 (stereo not given) | i | -29 | · | 0.53 | + | -0.18
CC1(C)CC(=O)C2=C(C1)N=c1s/c(=C/c3ccc(F)c(F)c3)c(=O)n1C2c1ccc(F)cc1 (stereo not given) | i | -3 | · | -0.84 | + | -0.27
Cc1nccn1CCC(=O)Nc1ccc(Cl)cc1 | i | -11 | -27 | 1 | i | 0.33
CC(C)(C)C(=O)/C=C/c1ccc(Oc2ccccc2)cc1 | i | -6 | · | -0.84 | · | 0.39
CSc1ccc(N=Nc2c(C)[nH]n(C)c2=O)cc1 | i | 26* | · | -0.5 | · | -0.28
CC(=O)OCCNc1cc(N2CCN(C)CC2)c2noc3c2c1C(=O)c1ccccc1-3 | i | -17 | 20 | 1.8 | i | -0.95
Cc1csc(NC(=O)CSc2ncnc3c2cnn3-c2ccccc2Cl)n1 | i | -29 | 28 | 0.99 | i | -0.43
CC(C)c1nc2sc3c(NCc4ccco4)ncnc3c2c2c1COC(C)(C)C2 | i | -1 | · | -2.6 | i | -0.1
Cc1cc(C(=O)CCl)c(C)n1-c1cccc([N+](=O)[O-])c1 | i | -26 | · | 0.07 | i | -3
O=C(CO/N=C/c1cccc([N+](=O)[O-])c1)Nc1ccc2ccccc2c1 | i | -11 | -3 | 0.69 | i | 1.3
CCOCCCn1c(=S)[nH]c2ncccc2c1=O | · | -22 | 100* | 0.28 | i | -0.47
CCOC(=O)C1CC(C)=C(C)CC1C(=O)O (stereo not given) | i | -16 | · | 0.41 | · | 0.62
Cc1ccc(-n2c(C)nc3c(cnn3-c3ccc(C)c(C)c3)c2=O)cc1C | i | 4 | · | -1.4 | i | 0.63
Cc1ccc(-c2cc(-c3ccco3)c3c(N)c(C(=O)NN)oc3n2)cc1 | ? | -8 | · | 3* | · | 1.8
SMILES | HSV augment | Furin inh | Insulin prom inh | Ins promoter up | Autophagy mod | Dynein transport
O=C1Nc2ccc(F)cc2C12Nc1ccccc1-c1nnc(SCc3ccccc3)nc1O2 (stereo not given) | i | -18 | 75* | · | i | 0.52
COCCCNCC#CCOc1ccc(OC)cc1 | i | -5 | · | 0.3 | + | 0.81
CN1CCN(c2ccc([N+](=O)[O-])cc2S(=O)(=O)N2CCOCC2)CC1 | i | 2 | -40 | · | i | 0.27
O=C(O)c1ccc2c(=O)n3c(nc2c1)/C(=C/c1ccccc1C(F)(F)F)CCCC3 | i | -10 | · | 0.35 | + | 0.1
O=C(CC1(O)C(=O)N(Cc2cccc3ccccc23)c2ccccc21)c1cccnc1 (stereo not given) | i | -19 | 4 | · | + | -0.97
Cc1cc(C(=O)CSc2nncs2)c(C)n1Cc1ccco1 | i | -28 | · | 0.74 | i | -0.058
O=C(CCCN1C(=O)c2ccccc2C1=O)NC1=NCCS1 | i | -16 | 0 | 0.58 | + | 2.4
COc1cccc(-c2ccc(SCC(=O)c3ccccc3)nn2)c1 | i | -14 | 78* | 0.28 | i | -0.94
S=C1NCN(C2CCCCC2)CN1c1ccccc1 | i | -22 | · | -0.47 | · | 0.28
CCCn1nnnc1SCC(=O)N1CCOCC1 | i | -22 | 83* | -0.14 | i | 1.5
COc1ccc(C2=C(c3ccc([N+](=O)[O-])cc3)C(=O)OC2)cc1 | i | -23 | 0 | 0.43 | i | -0.2
Cc1ccc(C2(C)NC(=O)N(CC(=O)Nc3cc(C)on3)C2=O)cc1 (stereo not given) | i | -10 | 17 | 0.08 | i | -0.3
O=C(NCc1ccco1)c1cc2ccc(O)cc2oc1=O | i | 18 | 92* | 0.13 | i | 0.17
COc1cc(C2C(C(=O)OC(C)C)=C(C)Nc3ncnn32)cc(OC)c1OC (stereo not given) | i | -19 | · | -0.95 | + | 0.35
O=Cc1c(N2CCN(c3ccccc3)CC2)nc2ccccn2c1=O | i | -17 | · | -0.13 | + | -0.27
O=C(Nc1nc2ccc(S(=O)(=O)N3CCCC3)cc2s1)C1CCCCC1 | · | -30 | -12 | -0.22 | + | -1
COc1cccc(C(=O)Nc2sc(C(C)C)cc2C(N)=O)c1OC | i | -10 | · | -0.45 | · | -0.28
Cc1ccc(NC(=O)CN2C(=O)N/C(=C/c3ccc(C)s3)C2=O)cc1 | i | 4 | -58 | 1 | + | -1.2
Cc1ccccc1-n1nc(-c2cccnc2)cc1C(=O)NN | i | -14 | · | · | i | -1.1
CC1CCCCN1S(=O)(=O)c1ccc(C(=O)Nc2sccc2C(N)=O)cc1 (stereo not given) | i | -37 | · | 2.1 | + | -0.25
Cc1ccc(-c2nc(C)sc2CC(=O)Nc2cccc(C)c2C)cc1 | i | -15 | -79 | -0.31 | i | -0.21
OCCN1CCN(CC(O)COc2ccc(C34CC5CC(CC(C5)C3)C4)cc2)CC1 (stereo not given) | i | 0 | -36 | -0.86 | + | 6.4
c1ccc(CN2CCC3(CC2)Nc2ccccc2S3)cc1 | i | -26 | · | -0.37 | · | -0.77
c1ccc(-c2csc3ncnc(NCCN4CCOCC4)c23)cc1 | i | 3 | 81* | · | i | 1.8
O=C(/C=C/c1ccc(O)cc1)c1ccc(O)cc1O | i | -13 | -57 | -0.21 | i | -1.8
O=C1C2C3C=CC(CO)(O3)C2C(=O)N1c1ccccc1-c1ccccc1 (stereo not given) | i | -15 | · | 0.89 | i | -5.7*
N#Cc1ccc(CSc2nnc(-c3ccccc3)n2Cc2ccco2)cc1 | i | -10 | -38 | 0.11 | i | -0.59
O=C(OCC(=O)N1CCN(C(=O)c2ccco2)CC1)c1ccccc1OCc1ccccc1 | i | -26 | -27 | 12* | i | -0.19
